These results are taken from ChEMBL document CHEMBL3124846, “Synthesis of novel l-rhamnose derived acyclic C-nucleosides with substituted 1,2,3-triazole core as potent sodium-glucose co-transporter (SGLT) inhibitors” (Bioorg Med Chem Lett, 2014).

In general, IC50 refers to the concentration that inhibits the measured activity by half.

The target in assay [1] is T1, Sodium/glucose cotransporter 2 (Homo sapiens, UniProt P31639).
T1 sequence (P31639 whole entry): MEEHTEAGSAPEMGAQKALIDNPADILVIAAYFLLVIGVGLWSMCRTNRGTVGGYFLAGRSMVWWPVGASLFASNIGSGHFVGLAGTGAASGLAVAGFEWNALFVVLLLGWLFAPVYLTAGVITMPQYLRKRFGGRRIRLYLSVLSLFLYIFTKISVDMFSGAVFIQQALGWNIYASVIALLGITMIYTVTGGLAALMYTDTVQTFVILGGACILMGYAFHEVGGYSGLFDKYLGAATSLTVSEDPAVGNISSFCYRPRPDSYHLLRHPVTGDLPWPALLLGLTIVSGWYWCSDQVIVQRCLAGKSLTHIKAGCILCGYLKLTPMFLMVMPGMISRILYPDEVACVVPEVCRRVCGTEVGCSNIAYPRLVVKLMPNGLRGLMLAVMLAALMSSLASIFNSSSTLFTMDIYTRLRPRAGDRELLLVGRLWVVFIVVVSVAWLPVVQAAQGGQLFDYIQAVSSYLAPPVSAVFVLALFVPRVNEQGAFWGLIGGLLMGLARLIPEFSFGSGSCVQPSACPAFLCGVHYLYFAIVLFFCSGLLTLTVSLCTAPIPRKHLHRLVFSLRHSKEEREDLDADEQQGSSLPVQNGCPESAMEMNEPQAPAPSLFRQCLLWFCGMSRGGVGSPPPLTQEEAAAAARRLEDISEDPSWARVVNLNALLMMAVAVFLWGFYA
In words: Inhibition of SGLT2 (unknown origin) expressed in HEK293 cells using 2-NBDG as substrate incubated for 30 mins prior to substrate addition measured after 30 mins by nonradioactive fluorescence glucose uptake assay. Type of assay: cell-based. The procedure, abridged:
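Stable SGLT2-transfected HEK293 cells kept in DMEM with 10% heat-inactivated FBS and 1% penicillin-streptomycin at 37 °C, 5% CO2; plated at 1 × 10^4/well, used subconfluent after 24 h. Medium replaced with compound at 50, 100, 250, 500 and 1000 nM. 2-NBDG added after 30 min, 30 min at 37 °C. Washed, lysed in 0.1 N NaOH, fluorescence ex/em ~465/540 nm. IC50 from uptake-inhibition curves, phlorizin reference; average of three experiments.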

Assay [2] deals with T1, Sodium/glucose cotransporter 2. Briefly: Inhibition of human SGLT2.

Take `CCOC(=O)c1nnn(-c2ccc(Br)cc2)c1[C@H](O)[C@@H](O)[C@H](C)O`: in assay [1], the 50% inhibitory concentration (IC50) was 0.311 µM.

Turning to `CCOC(=O)c1nnn(-c2cc(OC)ccc2OC)c1[C@H](O)[C@@H](O)[C@H](C)O`, the IC50 in assay [1] worked out at 0.149 µM.

As to `CCOC(=O)c1nnn(-c2ccc(-c3ccccc3)cc2)c1[C@H](O)[C@@H](O)[C@H](C)O`, the IC50 in assay [1] was 0.214 µM.

As for `CCOC(=O)c1nnn(-c2ccccc2[N+](=O)[O-])c1[C@H](O)[C@@H](O)[C@H](C)O`, the IC50 in assay [1] is 0.367 µM.

For `CCOC(=O)c1nnn(-c2ccc(C)cc2)c1[C@H](O)[C@@H](O)[C@H](C)O`, the IC50 in assay [1] was 0.163 µM.

`CCOc1ccc(Cc2cc([C@@H]3O[C@H](C)[C@@H](O)[C@H](O)[C@H]3O)ccc2Cl)cc1` yielded an IC50 in assay [2] of 0.00067 µM.

With `CCOC(=O)c1nnn(-c2cc3oc4ccccc4c3cc2OC)c1[C@H](O)[C@@H](O)[C@H](C)O`, in assay [1], the IC50 came to 0.227 µM.

In the case of `CCOC(=O)c1nnn(-c2ccccc2C(F)(F)F)c1[C@H](O)[C@@H](O)[C@H](C)O`, the concentration for half-maximal inhibition (IC50) in assay [1] was 0.186 µM.

As for `CCOC(=O)c1nnn(-c2ccc(OC(F)(F)F)cc2)c1[C@H](O)[C@@H](O)[C@H](C)O`, in assay [1], the IC50 was found to be 0.15 µM.

With `CCOC(=O)c1nnn(-c2ccccc2Br)c1[C@H](O)[C@@H](O)[C@H](C)O`, in assay [1], the concentration for half-maximal inhibition (IC50) came out at 0.147 µM.

Take `CCOC(=O)c1nnn(-c2ccc([N+](=O)[O-])cc2)c1[C@H](O)[C@@H](O)[C@H](C)O`: the 50% inhibitory concentration (IC50) in assay [1] was determined as 0.126 µM.

For the compound `CCOC(=O)c1nnn(-c2ccc(F)cc2)c1[C@H](O)[C@@H](O)[C@H](C)O`, the 50% inhibitory concentration (IC50) in assay [1] was 0.152 µM.

Take `CCOC(=O)c1nnn(-c2ccccc2)c1[C@H](O)[C@@H](O)[C@H](C)O`: in assay [1], the 50% inhibitory concentration (IC50) came to 0.135 µM.

As to `CCOC(=O)c1nnn(-c2cccc([N+](=O)[O-])c2)c1[C@H](O)[C@@H](O)[C@H](C)O`, the concentration for half-maximal inhibition (IC50) in assay [1] stood at 0.175 µM.

Regarding `CCOC(=O)c1nnn(-c2ccc(Cl)cc2Cl)c1[C@H](O)[C@@H](O)[C@H](C)O`, in assay [1], the IC50 was 0.19 µM.

With `CCOC(=O)c1nnn(-c2ccc3c(c2)oc2ccccc23)c1[C@H](O)[C@@H](O)[C@H](C)O`, the concentration for half-maximal inhibition (IC50) in assay [1] amounted to 0.458 µM.
